Screens: PubChem BioAssay, several laboratories
STEP inh: blocks human striatal-enriched tyrosine phosphatase | 0.25% of 360,000 active | AID 588621 | inhibition, % at 20 µM | recombinant STEP, OMFP fluorogenic substrate, fluorescence | P54829;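 active = inhibition at 20 µM, scaled per plate between control wells, above about 37%, limit read from the data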;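 note: 0% = DMSO with enzyme and substrate and 100% = substrate only without enzyme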
Target sequence (P54829 whole entry, looked up): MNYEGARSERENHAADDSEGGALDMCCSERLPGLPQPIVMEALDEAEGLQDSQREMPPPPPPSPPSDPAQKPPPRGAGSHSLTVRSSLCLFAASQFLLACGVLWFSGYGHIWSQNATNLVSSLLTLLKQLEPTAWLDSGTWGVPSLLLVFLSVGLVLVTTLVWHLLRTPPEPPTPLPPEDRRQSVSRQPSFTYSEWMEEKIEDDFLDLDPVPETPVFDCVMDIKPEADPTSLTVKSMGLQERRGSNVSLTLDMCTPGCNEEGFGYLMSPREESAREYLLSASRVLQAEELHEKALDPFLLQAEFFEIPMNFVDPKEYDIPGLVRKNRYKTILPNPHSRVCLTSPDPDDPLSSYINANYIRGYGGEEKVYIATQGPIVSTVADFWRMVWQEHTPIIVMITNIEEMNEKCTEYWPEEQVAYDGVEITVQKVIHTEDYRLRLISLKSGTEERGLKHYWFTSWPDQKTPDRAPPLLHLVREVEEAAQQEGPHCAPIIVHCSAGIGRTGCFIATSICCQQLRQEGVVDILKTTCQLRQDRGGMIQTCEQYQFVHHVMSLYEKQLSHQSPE
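Measure: Control-normalized % inhibition with plate pattern correction | Test system: STEP phosphatase, cell-free reaction | Medium: pH 6.0 Bis-Tris with DTT and Tween 20 | Technique: Fluorescence, 480/540 nm | Times: Reaction 20 min, ambient temperature | Doses: Single compound dose of 20 µM, 1% DMSO final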
LMPTP block: blocks human LMPTP phosphatase. P24666. recombinant LMPTP-A, OMFP fluorogenic substrate, fluorescence intensity. inhibition, % at 20 µM. 0.22% of 360,000 active;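 active = compounds that cut the enzyme signal by at least half of the control window in the single-dose screen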;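 note: plate controls were DMSO wells with enzyme plus substrate for no effect and substrate without enzyme for full effect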
Target sequence (P24666 whole entry, looked up): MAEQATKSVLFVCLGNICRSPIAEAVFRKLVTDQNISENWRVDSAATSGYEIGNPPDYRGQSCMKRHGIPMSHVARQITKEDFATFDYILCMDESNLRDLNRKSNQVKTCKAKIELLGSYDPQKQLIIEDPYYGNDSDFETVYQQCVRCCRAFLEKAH
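Assay system: LMPTP-A, protein tyrosine phosphatase of low molecular weight / Medium: pH 6.0 Bis-Tris buffer with DTT and Triton X-100 / Schedule: 50 min enzyme reaction at room temperature, protected from light / Measured by: endpoint fluorescence intensity from OMFP dephosphorylation / Read-out basis: % inhibition relative to no-enzyme and uninhibited control wells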
rCAG RNA binder: binds r(CAG) RNA repeats; 1.3% of 370,000 active; inhibition, % at 3 µM; AID 651821; r(CAG) RNA repeat, TO-PRO-1 dye displacement fluorescence;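 active = inhibition above the plate cutoff, the mean of all test compounds on that plate plus 3 SD, cut at about 35% in these data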;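 note: 0% = DMSO alone and 100% = 100 µM mitoxantrone as full dye displacement; higher means more dye released from RNA so lower well fluorescence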
NadD inh: blocks S. aureus nicotinate mononucleotide adenylyltransferase. purified NadD enzyme, colorimetric absorbance read-out. inhibition, % at 20 µM. 0.78% of 360,000 active. AID 602399; in the data active = inhibition above about 26%
Scp1 inh: Scp-1 (human) phosphatase inhibition | AID 493091 | Recombinant Scp1, phosphopeptide, malachite green phosphate absorbance | 0.88% of 340,000 active | Q9GZU7 | inhibition, % at 20 µM;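 active = inhibition above about 50% at 20 µM, limit read from the data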;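 note: plate controls were DMSO wells with enzyme for no effect and wells lacking enzyme for full effect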
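assay system = SCP-1 phosphatase catalytic domain, residues 76-261 | buffer or medium = 50 mM Tris acetate pH 5.5, 0.005% Tween-20, 10 mM MgCl2 | incubation = enzyme reaction 45 min at room temperature, colour 5 min, stabilisation 30 min | signal = Phosphate-binding colour reagent, absorbance read at 630 nm | measure = % inhibition at 20 µM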
rCAG bind conf: r(CAG) RNA repeat binding, confirmation; 70% of 4,300 active; shares compounds with rCAG RNA binder; AID 652065; inhibition, % at 3 µM; TO-PRO-1 dye displacement fluorescence;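 active = inhibition above a per-plate cutoff, the mean inhibition of sample wells plus 3 SD, cut at about 35% in these data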;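 note: loss of TO-PRO-1 fluorescence as compound displaces dye from 1x1 AA loop RNA; 0% = DMSO only wells and 100% = 100 µM mitoxantrone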
DNA CAG counter: counter-screen for rCAG RNA binders: DNA CAG dye complex inhibitors; 94% of 4,300 active; shares compounds with rCAG RNA binder; d(CAG) DNA oligo TO-PRO-1 dye displacement, fluorescence; inhibition, % at 3 µM;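 active = inhibition above its plate's cutoff, the mean test-well inhibition plus 3 SD, cut at about 4.8% in these data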;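 note: 0% = DNA dye mix with DMSO and 100% = 100 µM mitoxantrone; hits displace the dye from DNA and so lower well fluorescence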
* hit, by the source's call; x = no result given. In the library only some 2.6% were active in any assay of this set; here they are far more common.

SMILES | STEP inh | LMPTP block | rCAG RNA binder | NadD inh | Scp1 inh | rCAG bind conf | DNA CAG counter
COC(=O)[C@]12C[C@H](CC(=O)N3CCC(c4ccccc4)CC3)C(=O)N(Cc3ccccc3)C1=C[C@H](C(C)(C)C)O[C@@H]2C | x | x | 11 | x | x | x | x
COC(=O)[C@]12C[C@H](CC(=O)NCCCCc3ccccc3)C(=O)N(Cc3ccco3)C1=C[C@H](C(C)C)O[C@@H]2C1CC1 | x | x | 1 | x | x | x | x
O=C(O)CCC(=O)N1N=C(c2cccs2)CC1c1cn(-c2ccccc2)nc1-c1ccccc1 (centres undefined) | -2 | -2 | 54* | 10 | 12 | 61* | 19*
O=[N+]([O-])c1ccc(O)c(/C=N/n2cnc3ccccc32)c1 | 1 | 1 | 3 | -1 | -5 | x | x
CCOC(=O)c1ccc(N=c2scc(C)n2CC)cc1 | 2 | 1 | -2 | 6 | -10 | x | x
COc1cc(/C=C(\C#N)c2nc3ccc(C)cc3[nH]2)c([N+](=O)[O-])cc1OC | 0 | 1 | 10 | 1 | -5 | x | x
Cc1nc(Nc2nc(CSc3ccc(Cl)cc3)cc(=O)[nH]2)nc2ccccc12 | 0 | -1 | 8 | 3 | -4 | x | x
N#Cc1ccc(CC(=O)c2ccccc2)[nH]c1=O | -1 | 1 | 35* | 7 | -3 | 14 | 4
Cc1ccc(Nc2nnc(SCC(=O)NC(Cc3c[nH]c4ccccc34)C(=O)O)s2)cc1 (centres undefined) | 7 | 1 | 38* | 12 | 11 | 28 | 8.6*
COc1cc(/C=C2/SC(=S)N(Cc3ccccc3)C2=O)ccc1OCC(=O)O | 7 | 3 | 72* | 22 | -10 | 86* | 55*
O=C(C1CCCN(S(=O)(=O)c2ccccc2F)C1)N1CCN(Cc2ccccc2)CC1 (centres undefined) | x | x | 0 | x | x | x | x
Cc1cccc(C(=O)Oc2ccc(/C=N/NC(=O)c3ccc(O)cc3)cc2)c1 | 0 | 2 | 7 | 7 | -7 | x | x
CN(Cc1ccccc1)C(=O)C1CCN(S(=O)(=O)c2ccc3nc4c(c(C(=O)O)c3c2)CCCC4)CC1 | 5 | 1 | 54* | 15 | 25 | 54* | 17*
Cc1ccc(C(=O)Nc2nnc(NC(=S)Nc3ccccc3)s2)cc1 | 0 | 1 | 70* | 23 | -14 | 39* | 30*
O=C(NC1CCCCN(Cc2cccc(C(F)(F)F)c2)C1=O)c1cccc([N+](=O)[O-])c1 (centres undefined) | x | x | 1 | x | x | x | x
C=CCN1C(=O)[C@H](CC(=O)NCc2cccc(C(F)(F)F)c2)[C@@]2(C(=O)OCC)CCCC=C12 | x | x | 3 | x | x | x | x
O=C1N=c2ccc(Br)cc2=C1c1sc(=S)n(NS(=O)(=O)c2ccccc2)c1O | 2 | 2 | 81* | 21 | -8 | 80* | 50*
O=C(/C=C1\C(=O)Nc2ccccc21)/C=C1\C(=O)Nc2ccccc21 | 0 | 1 | 39* | 25 | 11 | 32 | 20*
O=C(N=Nc1c(O)[nH]c2ccccc12)c1cc(NS(=O)(=O)c2cccs2)cc(NS(=O)(=O)c2cccs2)c1 | 0 | 7 | 67* | 25 | 0 | 73* | 35*
CCCCNC(=O)c1onc(CSc2cccc(OCC)c2)c1C(=O)O | 1 | -1 | 45* | -8 | -4 | 20 | 1
COc1ccccc1/C=N\NC(=O)c1cccc(S(=O)(=O)N(C)C)c1 | x | x | 0 | x | x | x | x
Cc1cc(C)c(S(=O)(=O)/N=C2\C=C(NS(=O)(=O)c3ccccc3)C(=O)c3ccccc32)c(C)c1 | 2 | 2 | 45* | 30* | -10 | 85* | 57*
Cc1ccc(C)c(N(C(=O)Cn2nnc(-c3cccs3)n2)C(C(=O)NC2CCCC2)c2ccncc2)c1 (centres undefined) | -4 | -2 | -4 | 7 | 0 | x | x
CC(C)Cn1c(N)c(C(=O)COC(=O)c2cc(C3CC3)nc3ccccc23)c(=O)n(C)c1=O | x | x | 7 | x | -2 | x | x
Cc1cccc(OCC(=O)Nc2cc(NC(=O)COc3cccc(C)c3)cc(C(=O)O)c2)c1 | -1 | 0 | 63* | 2 | -14 | 61* | 22*
SMILES | STEP inh | LMPTP block | rCAG RNA binder | NadD inh | Scp1 inh | rCAG bind conf | DNA CAG counter
COc1cccc(C(=O)n2ccc3ccc(-c4ccc5ccn(Cc6ccc(C#N)cc6)c5c4)cc32)c1 | x | x | 24 | x | x | x | x
Cc1ccc(C(=O)Nc2ccc(S(=O)(=O)Nc3cnc4ccccc4n3)cc2)cc1 | -4 | 2 | 43* | 2 | -10 | 34 | 12*
Cc1ccc(-c2csc(NC(=S)NC(=O)/C=C/c3ccco3)n2)cc1 | -1 | 2 | 38* | 15 | -11 | 22 | 11*
O=C(/C=C/c1ccco1)NC(=S)Nc1ccc(Cl)cn1 | 8 | 4 | 39* | 9 | -4 | 14 | 6.9*
N=C1S/C(=C\c2ccc(-c3ccccc3C(=O)O)o2)C(=O)N1c1ccc2c(c1)OCO2 | 1 | 11 | 42* | 12 | 53* | 30 | 10*
CC1=NN(c2ccc(C)cc2C)C(=O)C1C(c1ccccc1O)C1C(=O)N(c2ccc(C)cc2C)N=C1C (centres undefined) | -2 | 2 | 13 | 21 | 9 | x | x
CCCC[C@@H]1C=C(C(=O)O)[C@H](c2ccc(C#N)cc2)N1S(=O)(=O)c1ccc(C)cc1 | -4 | -1 | 53* | 0 | 21 | 33 | 7.9*
Cc1nc(NS(=O)(=O)c2ccc(Cl)s2)c2c3c(sc2n1)CCCC3 | -1 | 1 | 78* | 5 | -8 | 55* | 19*
N=c1c(C(=O)NCc2ccco2)cc2c(=O)n3ccccc3nc2n1C1CCCC1 | -4 | 12 | 4 | 0 | 10 | x | x
Cc1cc(C)cc(N(CC(=O)NC2CCC(C)CC2)S(=O)(=O)c2ccc(Cl)s2)c1 (centres undefined) | x | x | 6 | x | x | x | x
S=c1[nH]nc(-c2ccco2)n1/N=C/c1cccc(Cl)c1Cl | 0 | 2 | 57* | 19 | 4 | 48* | 15*
Cc1ccc(S(=O)(=O)Nc2cc(C(=O)O)ccc2N2CCC(C)CC2)cc1C | x | x | 42* | x | x | 41* | 11*
Nc1nccc(SCc2ccc(Cl)cc2Cl)n1 | -2 | 0 | 0 | -1 | -2 | x | x
Cc1cc(C)cc(NC(=O)C2(C(=O)C3CC3)CC(c3ccccc3C(F)(F)F)=NO2)c1 (centres undefined) | x | x | 1 | x | x | x | x
O=C(N/N=C/c1ccc(O)c([N+](=O)[O-])c1)C1CC1(c1ccccc1)c1ccccc1 (centres undefined) | -1 | -4 | 50* | 18 | -1 | 50* | 19*
Oc1cccc(Nc2ccccc2)c1 | -4 | 0 | 1 | -1 | 0 | x | x
Cc1[nH]n(C(N)=S)c(=O)c1N=Nc1ccc([N+](=O)[O-])cc1Cl | 2 | 3 | 5 | 4 | 3 | x | x
COc1ccccc1Nc1nnc(SCC(=O)N2CCCC2=O)s1 | 0 | 0 | -1 | 2 | -4 | x | x
OC(c1ccccc1)(c1ccccc1)C1CCN(CCCOc2ccncc2)CC1 | x | x | 1 | x | x | x | x
